High-throughput results as filed in PubChem BioAssay.
SENP8 block-1 = blocks human SENP8 cleavage of Nedd8 substrate | inhibition, % at 20 µM | Q96LD8 | recombinant SENP8, Nedd8 substrate fluorescence | 360,000 tested, 0.64% active; in the data active = inhibition mostly above about 40%, no sharp cut-off; inactive = mostly below about 27%
Platelet DG rel = platelet dense granule release activity; human platelet-rich plasma, SFLLRN dense granule ATP release, luminescence; 300,000 tested, 0.22% active; inhibition, %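 (compounds screened at 7.5 µM in platelet-rich plasma)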;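 active = mean replicate score, as percent of positive control, at or above 50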
SENP8 block-2 = SENP8 protease inhibition | AID 2540 | inhibition, % at 10 µM | 330,000 tested, 1.2% active | purified SENP8, Z-RLRGG-aminoluciferin cleavage, luminescence; in the data active = inhibition above about 50%
SENP7 block = SENP7 protease inhibition; Q9BQF6; recombinant SENP7, Z-RLRGG-aminoluciferin luminescence, 40 min; inhibition, % at 5 µM; 330,000 tested, 1.5% active;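 active = inhibition above about 50% at the single test dose, limit read from the data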;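 note: plate controls were DMSO with enzyme for no effect and no enzyme buffer wells for full effect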
SENP1 FRET inh = blocks the human SENP1 SUMO protease catalytic domain | 360,000 tested, 0.21% active | AID 624204 | inhibition, % at 10 µM | recombinant SENP1 catalytic domain, CyPet-SUMO1-YPet FRET cleavage;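 active = inhibition at least 30% at 10 µM, raw YFP signal under a set limit, fluorescence ratio 0.5 to 1.5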;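 note: 0% = enzyme with DMSO and 100% = no enzyme wells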
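Test system: human SENP1 catalytic domain; medium: Tris pH 8 buffer plus EDTA, NaCl, BME, BSA, NP40, catalase; incubation: 50 min reaction at room temperature; technique: FRET, CFP and YFP emission; controls: no-enzyme low control and enzyme-plus-DMSO high control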
SENP6 block = blocks the human protease SENP6; inhibition, % at 10 µM; 330,000 tested, 1.8% active; Q9GZR1; Recombinant SENP6 catalytic domain, aminoluciferin luminescence;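 active = inhibition above about 50% at the single tested dose, limit read from the data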;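 note: plate controls were DMSO wells with enzyme for no effect and DMSO wells lacking enzyme for full effect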
Target sequence (Q9GZR1 628-1112 limits assumed): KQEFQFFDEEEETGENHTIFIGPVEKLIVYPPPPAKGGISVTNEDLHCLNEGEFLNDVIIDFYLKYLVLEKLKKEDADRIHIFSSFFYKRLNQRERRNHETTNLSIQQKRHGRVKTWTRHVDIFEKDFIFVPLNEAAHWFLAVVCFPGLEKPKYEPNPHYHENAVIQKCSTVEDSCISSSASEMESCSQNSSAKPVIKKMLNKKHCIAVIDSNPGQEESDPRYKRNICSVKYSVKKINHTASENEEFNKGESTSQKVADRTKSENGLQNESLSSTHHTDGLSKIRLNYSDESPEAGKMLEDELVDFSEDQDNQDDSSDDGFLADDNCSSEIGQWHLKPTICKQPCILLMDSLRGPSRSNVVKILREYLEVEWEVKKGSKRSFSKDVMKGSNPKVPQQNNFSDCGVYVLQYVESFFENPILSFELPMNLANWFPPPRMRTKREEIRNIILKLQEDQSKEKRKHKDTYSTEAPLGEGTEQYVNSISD
* = called active by the depositor. This is a sample that favours compounds with a hit; in the whole collection about 2.6% have one here.

For CCOc1nc(-c2ccccc2)c2cc(Br)ccc2n1 the results were SENP8 block-1 -120, Platelet DG rel 9, SENP8 block-2 -5, SENP7 block -3, SENP1 FRET inh 0 and SENP6 block 1.
For CC(=O)Nc1ccc(NC(=O)/C=C/c2ccc3c(c2)OCO3)cc1 the results were SENP8 block-1 12, Platelet DG rel 7, SENP8 block-2 -1, SENP7 block 7, SENP1 FRET inh 1 and SENP6 block -17.
For COc1ccccc1/C=C/C=NC1C(=O)N(c2ccccc2)[N+](C)=C1C (stereo not drawn) the results were SENP8 block-1 11, Platelet DG rel 14, SENP8 block-2 -4, SENP7 block -4, SENP1 FRET inh 2 and SENP6 block -17.
For COc1cc(/C=C2/C(=O)N(c3ccc(Br)cc3)N=C2C)cc(OC)c1OC the results were SENP8 block-1 49*, Platelet DG rel -2, SENP8 block-2 -9, SENP7 block 20, SENP1 FRET inh 2 and SENP6 block 20.
`CCNC(=S)N/N=C1\C(=O)c2cccc3cccc1c23` gave SENP8 block-1 44*, Platelet DG rel -4, SENP8 block-2 -1, SENP7 block -1, SENP1 FRET inh 4 and SENP6 block -11.
COc1ccc(-n2nnc3c(SCC(=O)Nc4ccc5c(c4)OCCO5)ncnc32)cc1 was read as SENP8 block-2 16, SENP7 block 20 and SENP6 block 54*.
Screening O=c1onc(-c2ccccc2Cl)n1-c1ccccc1Cl returned SENP8 block-1 19, Platelet DG rel 20, SENP8 block-2 -1, SENP7 block 2, SENP1 FRET inh -1 and SENP6 block 8.
`N#C/C(=N\Nc1ccc(Cl)cc1)C(=O)c1ccccc1` gave SENP8 block-1 46*, Platelet DG rel -1, SENP8 block-2 8, SENP7 block 0, SENP1 FRET inh 2 and SENP6 block 40.
For NC(=O)c1ccc(CN2CCc3ccccc3C2)cc1 the results were SENP8 block-1 2, Platelet DG rel 6, SENP8 block-2 -3, SENP7 block 5, SENP1 FRET inh 1 and SENP6 block -2.
Screening CCN(CC)c1ccc(NC2=C(Cl)C(=O)c3ccccc3C2=O)cc1 returned SENP8 block-1 50* and SENP1 FRET inh 0.
Screening N#C/C=C1/NC(=O)c2ccccc2S1 returned SENP8 block-1 44*, Platelet DG rel -6, SENP8 block-2 -4, SENP7 block 7, SENP1 FRET inh 29 and SENP6 block -1.
Screening O=C(N/N=C/c1sc(=O)n(-c2ccccc2)c1Cl)c1ccccc1 returned SENP8 block-1 -7, Platelet DG rel 12, SENP8 block-2 56*, SENP7 block 76*, SENP1 FRET inh -12 and SENP6 block 83*.
For Cc1cc2nc(-c3ccc(SCc4ccc(C#N)cc4)nc3)[nH]c2cc1C the results were SENP8 block-1 -268, Platelet DG rel -3, SENP8 block-2 -3, SENP7 block 3, SENP1 FRET inh -5 and SENP6 block 3.
`COc1ccc(C(=O)Nc2ccc3c(c2)C(=O)c2ccccc2C3=O)cc1OC` gave SENP8 block-1 20, Platelet DG rel 20, SENP8 block-2 5, SENP7 block 6, SENP1 FRET inh -1 and SENP6 block -12.
Cc1noc(C)c1S(=O)(=O)N1CCC(C(=O)NCCCN2CC(C)CC(C)C2)CC1 (stereo not drawn) was read as SENP8 block-1 13, Platelet DG rel 4, SENP8 block-2 5, SENP7 block 6, SENP1 FRET inh 1 and SENP6 block 1.
`Cc1cccc(C(=O)O/N=C(\N)c2ccc(Cl)cc2)c1` gave SENP8 block-1 13, Platelet DG rel 14, SENP8 block-2 22, SENP7 block 50, SENP1 FRET inh 3 and SENP6 block 25.
`CCC(CO)Oc1cc(NC(=O)c2ccccc2F)c2ncn(C(C)C)c2c1` (stereo not drawn) gave SENP8 block-1 -2, SENP8 block-2 -6, SENP7 block -6, SENP1 FRET inh 2 and SENP6 block -22.
Screening COC(CNC(=O)c1ccc2c3c(onc13)-c1ccccc1C2=O)OC returned SENP8 block-1 102*, Platelet DG rel 6, SENP8 block-2 23, SENP7 block 25, SENP1 FRET inh 8 and SENP6 block 45.
`CO/N=C/C(=N\Nc1ccc(C)cc1)C(=O)c1ccc(OC)cc1` gave SENP8 block-1 51*, Platelet DG rel 11, SENP8 block-2 -1, SENP7 block -6, SENP1 FRET inh -3 and SENP6 block -3.
`CC(C)Cc1csc(NC(=O)c2ccc(F)cc2)c1C(=O)O` gave SENP8 block-1 -49, Platelet DG rel 9, SENP8 block-2 84*, SENP7 block 2, SENP1 FRET inh 1 and SENP6 block 89*.
Screening O=C(Nc1ccccc1Cl)C1Cc2ccccc2O/C1=N\O (stereo not drawn) returned SENP8 block-1 4, Platelet DG rel -1, SENP8 block-2 5, SENP7 block -6, SENP1 FRET inh -3 and SENP6 block -17.
`Nc1c(S(=O)(=O)c2cccs2)c2nc3ccccc3nc2n1CCc1ccccc1` gave Platelet DG rel -1, SENP8 block-2 31, SENP7 block 27 and SENP6 block 53*.
For Cc1ccc(-c2nnc(/C=C/c3ccccc3)o2)cc1 the results were SENP8 block-1 -391, Platelet DG rel 4, SENP8 block-2 42, SENP7 block -2, SENP1 FRET inh 3 and SENP6 block 76*.
`CCCCC[n+]1ccn(C2=C([O-])c3ccccc3C(=O)/C2=N\S(=O)(=O)c2ccc(Cl)cc2)c1` gave SENP8 block-1 71*, Platelet DG rel 4, SENP8 block-2 19, SENP7 block 19, SENP1 FRET inh -3 and SENP6 block 47.
For COC(=O)C[C@H]1C=C[C@H](NC(=O)Nc2ccccc2)[C@@H](CO)O1 the results were SENP8 block-1 17 and SENP1 FRET inh 1.
O=C(NC(=S)Nc1ccc([N+](=O)[O-])cc1O)C1CCCCC1 was read as SENP8 block-1 25, Platelet DG rel -26, SENP8 block-2 -8, SENP7 block 0, SENP1 FRET inh 4 and SENP6 block -7.
Screening CN1C(=S)SC(N(O)C(=O)Nc2cccc3ccccc23)C1(C)C (stereo not drawn) returned SENP8 block-1 -433, Platelet DG rel 5, SENP8 block-2 23, SENP7 block 26, SENP1 FRET inh -8 and SENP6 block 57*.
For O=[N+]([O-])c1ccc(C2(O)CN(c3ccccc3)C3=[N+]2CCS3)cc1 (stereo not drawn) the results were SENP8 block-1 25, Platelet DG rel 9, SENP8 block-2 -6, SENP7 block 7, SENP1 FRET inh 13 and SENP6 block 6.
For O=C1C(Cl)=C(NCCN2CCCCC2)C(=O)c2ccccc21 the results were SENP8 block-1 76*, Platelet DG rel 1, SENP8 block-2 30, SENP7 block 20, SENP1 FRET inh 1 and SENP6 block 37.
Screening COc1cc(OC)c2c(c1)C(=O)c1cc(OC)cc(OC)c1C2=O returned SENP8 block-1 57*, Platelet DG rel -3, SENP8 block-2 1, SENP7 block 3, SENP1 FRET inh 11 and SENP6 block -14.
CCOc1ccc(C(=O)OCC(=O)NCC2CCCO2)cc1 (stereo not drawn) was read as SENP8 block-1 7, SENP8 block-2 7, SENP7 block -15, SENP1 FRET inh 2 and SENP6 block 13.
